Data from the M2OR odorant receptor database.

How the values were obtained:
Conditions in all cases: stereoisomer not certain
UniProt A2ATE5 = biological target: T1, UniProt A2ATE5
T1 sequence (whole entry): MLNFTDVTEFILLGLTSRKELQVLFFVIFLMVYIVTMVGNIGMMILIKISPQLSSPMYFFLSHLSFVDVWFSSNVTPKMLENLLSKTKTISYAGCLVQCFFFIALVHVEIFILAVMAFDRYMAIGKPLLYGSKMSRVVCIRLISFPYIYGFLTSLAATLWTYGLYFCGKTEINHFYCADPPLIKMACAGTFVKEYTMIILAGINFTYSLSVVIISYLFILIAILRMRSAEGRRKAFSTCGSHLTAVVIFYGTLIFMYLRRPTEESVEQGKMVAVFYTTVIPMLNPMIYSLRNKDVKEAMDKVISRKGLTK
Summary of the method: (§1)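 Whether a receptor–molecule pair is responsive (active) rests on the original authors' judgment that its measured signal was statistically different from baseline. Pairs without that judgment are non-responsive (inactive). Sources used varied assay methods, commonly transient luciferase assays in mammalian cell lines.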

UniProt A2AVB0 = biological target: T2, UniProt A2AVB0
T2 sequence (whole entry): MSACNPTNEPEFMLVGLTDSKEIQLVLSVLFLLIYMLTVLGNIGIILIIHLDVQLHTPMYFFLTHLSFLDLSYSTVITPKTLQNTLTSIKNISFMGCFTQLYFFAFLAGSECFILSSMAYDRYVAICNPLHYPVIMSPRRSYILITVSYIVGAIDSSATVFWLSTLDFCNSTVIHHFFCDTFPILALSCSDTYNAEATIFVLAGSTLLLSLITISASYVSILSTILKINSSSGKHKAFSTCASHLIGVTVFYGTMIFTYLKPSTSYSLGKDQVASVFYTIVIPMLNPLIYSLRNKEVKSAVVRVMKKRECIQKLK
Summary of the method: as §1

UniProt E9PVX1 = biological target: T3, UniProt E9PVX1
T3 sequence (whole entry): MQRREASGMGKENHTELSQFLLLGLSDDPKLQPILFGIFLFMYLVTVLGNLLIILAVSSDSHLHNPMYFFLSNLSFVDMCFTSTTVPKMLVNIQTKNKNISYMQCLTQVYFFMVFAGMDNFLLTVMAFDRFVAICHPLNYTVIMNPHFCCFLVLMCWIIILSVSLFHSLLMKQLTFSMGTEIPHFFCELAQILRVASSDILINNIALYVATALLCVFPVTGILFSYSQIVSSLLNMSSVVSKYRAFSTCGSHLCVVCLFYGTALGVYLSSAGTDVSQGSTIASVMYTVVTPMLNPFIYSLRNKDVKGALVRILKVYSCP
Summary of the method: as §1

UniProt E9PZ66 = biological target: T4, UniProt E9PZ66
T4 sequence (whole entry): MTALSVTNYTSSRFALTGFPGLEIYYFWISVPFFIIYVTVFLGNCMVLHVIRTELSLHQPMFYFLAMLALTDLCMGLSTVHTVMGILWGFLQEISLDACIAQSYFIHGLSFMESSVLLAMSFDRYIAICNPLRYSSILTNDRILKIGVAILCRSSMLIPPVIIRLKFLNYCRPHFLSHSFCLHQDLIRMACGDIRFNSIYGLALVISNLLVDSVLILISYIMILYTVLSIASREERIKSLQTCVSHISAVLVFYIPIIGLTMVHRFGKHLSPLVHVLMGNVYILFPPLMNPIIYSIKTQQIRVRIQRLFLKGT
Summary of the method: as §1

UniProt E9Q4X7 = biological target: T5, UniProt E9Q4X7
T5 sequence (whole entry): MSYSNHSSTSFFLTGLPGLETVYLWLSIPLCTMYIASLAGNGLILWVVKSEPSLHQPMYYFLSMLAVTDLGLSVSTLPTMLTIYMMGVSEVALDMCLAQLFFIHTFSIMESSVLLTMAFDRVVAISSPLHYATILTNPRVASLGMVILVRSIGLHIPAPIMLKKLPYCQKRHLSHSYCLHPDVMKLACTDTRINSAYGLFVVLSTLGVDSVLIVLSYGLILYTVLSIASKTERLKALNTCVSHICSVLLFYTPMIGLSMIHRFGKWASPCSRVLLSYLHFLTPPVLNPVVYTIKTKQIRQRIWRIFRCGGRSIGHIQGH
Summary of the method: as §1

UniProt E9Q546 = biological target: T6, UniProt E9Q546
T6 sequence (whole entry): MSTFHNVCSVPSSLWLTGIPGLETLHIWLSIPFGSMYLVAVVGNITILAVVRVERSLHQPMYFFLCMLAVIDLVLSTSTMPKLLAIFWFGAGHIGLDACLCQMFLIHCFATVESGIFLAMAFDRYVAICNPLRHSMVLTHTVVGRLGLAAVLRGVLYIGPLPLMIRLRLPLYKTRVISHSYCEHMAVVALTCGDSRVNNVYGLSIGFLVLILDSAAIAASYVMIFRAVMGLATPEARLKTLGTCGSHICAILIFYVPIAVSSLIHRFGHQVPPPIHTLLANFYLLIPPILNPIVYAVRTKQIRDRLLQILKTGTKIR
Summary of the method: as §1

UniProt E9Q6Z7 = biological target: T7, UniProt E9Q6Z7
T7 sequence (whole entry): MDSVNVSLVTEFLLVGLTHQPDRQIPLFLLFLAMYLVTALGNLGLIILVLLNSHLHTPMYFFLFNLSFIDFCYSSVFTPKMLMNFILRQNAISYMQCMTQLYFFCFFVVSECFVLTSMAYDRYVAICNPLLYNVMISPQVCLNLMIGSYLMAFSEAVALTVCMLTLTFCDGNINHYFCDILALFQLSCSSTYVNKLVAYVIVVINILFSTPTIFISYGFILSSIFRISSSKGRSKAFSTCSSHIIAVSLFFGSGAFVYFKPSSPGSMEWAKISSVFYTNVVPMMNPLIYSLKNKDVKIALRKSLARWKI
Summary of the method: as §1

UniProt E9Q9Z6 = biological target: T8, UniProt E9Q9Z6
T8 sequence (whole entry): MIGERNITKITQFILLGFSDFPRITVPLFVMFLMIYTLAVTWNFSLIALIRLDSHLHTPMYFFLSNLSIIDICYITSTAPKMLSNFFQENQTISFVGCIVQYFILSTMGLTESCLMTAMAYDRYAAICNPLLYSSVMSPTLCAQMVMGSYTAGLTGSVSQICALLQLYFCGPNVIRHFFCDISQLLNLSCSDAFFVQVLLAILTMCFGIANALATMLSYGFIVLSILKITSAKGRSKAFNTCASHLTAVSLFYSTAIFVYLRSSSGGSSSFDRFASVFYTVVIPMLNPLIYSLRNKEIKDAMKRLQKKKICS
Summary of the method: as §1

UniProt A2AVB5 = biological target: T9, UniProt A2AVB5
T9 sequence (whole entry): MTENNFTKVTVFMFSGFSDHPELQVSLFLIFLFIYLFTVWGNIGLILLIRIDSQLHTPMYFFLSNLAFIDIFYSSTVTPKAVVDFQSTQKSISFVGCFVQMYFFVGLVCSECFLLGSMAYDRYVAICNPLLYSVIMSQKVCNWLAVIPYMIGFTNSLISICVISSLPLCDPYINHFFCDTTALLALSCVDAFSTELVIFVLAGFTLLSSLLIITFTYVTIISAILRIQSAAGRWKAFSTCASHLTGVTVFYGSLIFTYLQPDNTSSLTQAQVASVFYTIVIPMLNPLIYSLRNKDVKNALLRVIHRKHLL
Summary of the method: as §1

UniProt B2RVX8 = biological target: T10, UniProt B2RVX8
T10 sequence (whole entry): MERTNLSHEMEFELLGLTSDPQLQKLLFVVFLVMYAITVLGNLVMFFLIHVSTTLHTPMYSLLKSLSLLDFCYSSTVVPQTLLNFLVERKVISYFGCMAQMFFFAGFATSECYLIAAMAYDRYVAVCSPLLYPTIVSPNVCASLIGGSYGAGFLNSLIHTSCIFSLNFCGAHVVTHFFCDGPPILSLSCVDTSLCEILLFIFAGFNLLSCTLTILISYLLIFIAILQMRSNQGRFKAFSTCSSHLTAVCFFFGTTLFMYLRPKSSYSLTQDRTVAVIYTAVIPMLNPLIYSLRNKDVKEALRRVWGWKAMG
Summary of the method: as §1

UniProt K7N609 = biological target: T11, UniProt K7N609
T11 sequence (whole entry): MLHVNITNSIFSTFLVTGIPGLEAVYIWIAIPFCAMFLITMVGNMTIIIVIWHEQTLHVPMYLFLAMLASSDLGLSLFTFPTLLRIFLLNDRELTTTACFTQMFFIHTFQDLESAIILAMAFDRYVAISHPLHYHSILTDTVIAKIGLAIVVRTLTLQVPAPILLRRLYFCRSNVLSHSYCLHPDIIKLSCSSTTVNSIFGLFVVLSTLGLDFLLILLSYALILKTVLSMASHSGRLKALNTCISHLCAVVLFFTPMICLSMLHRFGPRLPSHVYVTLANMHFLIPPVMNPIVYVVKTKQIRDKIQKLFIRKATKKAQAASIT
Summary of the method: as §1

UniProt E9PX47 = biological target: T12, UniProt E9PX47
T12 sequence (whole entry): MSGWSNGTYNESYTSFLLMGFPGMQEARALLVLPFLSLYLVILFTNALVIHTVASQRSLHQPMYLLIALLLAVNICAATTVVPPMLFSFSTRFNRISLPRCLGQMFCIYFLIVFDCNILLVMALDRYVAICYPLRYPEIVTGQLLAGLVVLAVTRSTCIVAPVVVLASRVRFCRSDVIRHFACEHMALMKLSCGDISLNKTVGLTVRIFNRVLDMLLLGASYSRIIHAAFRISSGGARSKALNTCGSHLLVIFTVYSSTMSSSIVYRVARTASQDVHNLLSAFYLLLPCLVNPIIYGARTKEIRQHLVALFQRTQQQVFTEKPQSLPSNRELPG
Summary of the method: as §1

UniProt E1BM68 = biological target: T13, UniProt E1BM68
T13 sequence (whole entry): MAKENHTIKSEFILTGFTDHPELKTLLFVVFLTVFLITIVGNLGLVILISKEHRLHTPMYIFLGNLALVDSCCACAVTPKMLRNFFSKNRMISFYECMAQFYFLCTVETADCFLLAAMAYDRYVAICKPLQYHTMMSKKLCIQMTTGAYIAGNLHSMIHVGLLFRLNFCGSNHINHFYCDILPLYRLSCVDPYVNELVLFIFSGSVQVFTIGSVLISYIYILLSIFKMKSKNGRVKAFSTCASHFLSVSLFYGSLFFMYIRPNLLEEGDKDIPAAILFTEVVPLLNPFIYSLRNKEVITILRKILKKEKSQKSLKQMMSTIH
Summary of the method: as §1

UniProt E9QAT7 = biological target: T14, UniProt E9QAT7
T14 sequence (whole entry): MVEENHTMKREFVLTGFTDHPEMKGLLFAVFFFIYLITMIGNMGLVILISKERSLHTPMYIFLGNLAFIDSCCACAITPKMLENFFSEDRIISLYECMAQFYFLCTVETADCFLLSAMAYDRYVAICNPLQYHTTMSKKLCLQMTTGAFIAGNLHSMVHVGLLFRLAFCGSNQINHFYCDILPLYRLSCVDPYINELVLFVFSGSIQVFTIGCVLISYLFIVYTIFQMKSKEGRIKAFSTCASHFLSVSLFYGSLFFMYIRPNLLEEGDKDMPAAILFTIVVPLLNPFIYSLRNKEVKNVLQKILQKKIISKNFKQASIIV
Summary of the method: as §1

UniProt E9PXN3 = biological target: T15, UniProt E9PXN3
T15 sequence (whole entry): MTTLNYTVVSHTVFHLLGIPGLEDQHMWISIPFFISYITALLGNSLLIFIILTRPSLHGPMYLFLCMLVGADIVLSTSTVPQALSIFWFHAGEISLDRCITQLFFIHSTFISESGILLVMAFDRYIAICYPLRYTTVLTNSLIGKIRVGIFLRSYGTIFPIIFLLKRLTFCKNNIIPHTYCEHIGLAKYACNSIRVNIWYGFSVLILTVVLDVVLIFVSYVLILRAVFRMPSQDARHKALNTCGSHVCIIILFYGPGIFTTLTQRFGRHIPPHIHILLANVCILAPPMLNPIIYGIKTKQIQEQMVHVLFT
Summary of the method: as §1

Measured: odorant receptor agonist call;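 note: active if original authors judged signal statistically different from baseline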

CC1CC=CCCCCCCCCCC(=O)C1 (stereo not drawn)
inactive: UniProt A2ATE5 | UniProt A2AVB0 | UniProt E9PVX1 | UniProt E9PZ66 | UniProt E9Q4X7 | UniProt E9Q546 | UniProt E9Q6Z7
active: UniProt E9Q9Z6

CCC(C)O (stereo not drawn)
inactive: UniProt A2ATE5 | UniProt A2AVB0 | UniProt E9PVX1 | UniProt E9PZ66 | UniProt E9Q4X7 | UniProt E9Q546 | UniProt E9Q6Z7

C=CC(C)=CCC=C(C)CCC=C(C)C
inactive: UniProt A2ATE5 | UniProt A2AVB0 | UniProt E9PVX1 | UniProt E9PZ66 | UniProt E9Q4X7 | UniProt E9Q546 | UniProt E9Q6Z7

COc1ccccc1
inactive: UniProt A2ATE5 | UniProt A2AVB0 | UniProt E9PVX1 | UniProt E9PZ66 | UniProt E9Q4X7 | UniProt E9Q546 | UniProt E9Q6Z7

CCCCOC(=O)C(C)OC(=O)CCC (stereo not drawn)
inactive: UniProt A2AVB5 | UniProt B2RVX8 | UniProt E9Q546 | UniProt K7N609

CNc1ccccc1C(=O)OC
inactive: UniProt A2ATE5 | UniProt A2AVB0 | UniProt E9PVX1 | UniProt E9PZ66 | UniProt E9Q4X7 | UniProt E9Q546 | UniProt E9Q6Z7

COC(OC)c1ccccc1
inactive: UniProt A2ATE5 | UniProt A2AVB0 | UniProt E9PVX1 | UniProt E9PZ66 | UniProt E9Q4X7 | UniProt E9Q546 | UniProt E9Q6Z7

CCCCCCCCC=CC=O
inactive: UniProt A2ATE5 | UniProt A2AVB0 | UniProt E9PVX1 | UniProt E9PZ66 | UniProt E9Q4X7 | UniProt E9Q546 | UniProt E9Q6Z7

Cc1ccc(OC(=O)C(C)C)cc1
inactive: UniProt A2ATE5 | UniProt A2AVB0 | UniProt E9PVX1 | UniProt E9PZ66 | UniProt E9Q4X7 | UniProt E9Q546 | UniProt E9Q6Z7

CCCCCOC(=O)CC
inactive: UniProt A2ATE5 | UniProt A2AVB0 | UniProt E9PVX1 | UniProt E9PZ66 | UniProt E9Q4X7 | UniProt E9Q546 | UniProt E9Q6Z7

CCCCCCCC(=O)[O-].[H+]
inactive: UniProt A2AVB5 | UniProt B2RVX8 | UniProt E9PX47 | UniProt K7N609
active: UniProt E9Q546

CCc1nccnc1OC
active: UniProt E1BM68 | UniProt E9QAT7

CCCCOC(=O)CCC
inactive: UniProt E9PX47 | UniProt E9PXN3

CCCCCCCCCCCC(=O)O
active: UniProt E9PXN3
